16 molecules from ChEMBL document CHEMBL1138813, “Synthesis and antiviral activity of 3-formyl- and 3-cyano-2,5,6-trichloroindole nucleoside derivatives” (J Med Chem, 2004) can be followed below.

Test [1] has as its system HFF. Briefly: Cytotoxicity produced in stationary HFF cells was determined by microscopic inspection of uninfected cells. The class given is functional, cell-based. The conditions noted are these: Homo sapiens. An outline of the steps: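 Stationary HFF cells in MEM with 10% fetal bovine serum, in plaque-assay plates. Visual cytotoxicity scored microscopically in duplicate wells on cells not affected by virus, at the time of HCMV plaque enumeration (after 7–10 days at 37 °C). IC50 from linear portion of regression of % inhibition against log10 drug concentration.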

The nature of test [2]: Cytotoxicity against KB cells was determined by crystal violet staining and spectrophotometric quantitation of dye eluted from stained cells. It is filed as functional, cell-based. The following applies: Homo sapiens. The essentials:
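KB cells seeded at 3000–5000 per well, incubated overnight at 37 °C, then compound added in quadruplicate at six to eight concentrations. After 48 h at 37 °C in CO₂ (two population doublings), cells were fixed in 95% ethanol and stained with 0.1% crystal violet. Dye eluted with acidified ethanol, read at 570 nm. IC50 from linear regression of % inhibition vs log10 concentration.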

Test [3] relates to HFF. Kind of test: Inhibitory concentration required against human cytomegalovirus (HCMV) expressed in HFF cells was determined by plaque reduction assay. It is filed as functional, cell-based. An outline of the steps: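 HFF cells in 24-well dishes infected with about 100 pfu/cm² of HCMV Towne strain. After adsorption, compound (10 mg/mL DMSO stock diluted in medium) added to duplicate wells at four to eight concentrations. Incubated 7–10 days at 37 °C, then fixed and crystal violet stained; plaques counted microscopically. % plaque reduction vs drug-free wells; IC50 by log-linear regression. GCV as positive control.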
Background: Plaque reduction counts the foci of infection that form in a cell layer.

The nature of test [4]: Inhibitory concentration required against herpes simplex virus type-1 (HSV-1) expressed in BSC-1 cells was determined by ELISA assay. It is filed as functional, cell-based, Cercopithecidae. An outline of the steps:
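BSC-1 cells, 10 000 per well in MEM(E) plus 10% calf serum, incubated overnight at 37 °C. Drug added in quadruplicate with HSV-1 KOS strain at 100 pfu/well, then 3 days at 37 °C. […] Acyclovir as positive control.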
A general note: In an ELISA, binding on a coated surface is turned into a signal by an enzyme label.

For orientation: IC50 means the concentration that inhibits the measured activity by half. A low value points to inhibition by little substance. In the case of `OC[C@H]1OC(n2c(Cl)c(/C=N/O)c3cc(Cl)c(Cl)cc32)C(O)[C@@H]1O` (single isomer, unassigned), the IC50 in the test with HFF [1] turned out to be 20 µM; in test [2], 25 µM; with HFF [3] it was 3.9 µM; in test [4], 5 µM.

In the case of `N/C(=N\O)c1c(Cl)n(C2O[C@H](CO)[C@@H](O)C2O)c2cc(Cl)c(Cl)cc12` (single isomer, unassigned), the IC50 in the test with HFF [1] is 100 µM; in test [2], greater than 100 µM; in the test on HFF [3], 0.3 µM; in test [4], 70 µM.

As to `NC(=O)N/N=C/c1c(Cl)n(C2O[C@H](CO)[C@@H](O)[C@H]2O)c2cc(Cl)c(Cl)cc12` (some centres not stated), the IC50 was 100 µM with HFF [1], greater than 100 µM in test [2], 3 µM with HFF [3] and greater than 100 µM in test [4].

As for `CO/N=C/c1c(Cl)n(C2O[C@H](CO)[C@@H](O)C2O)c2cc(Cl)c(Cl)cc12` (single isomer, unassigned), the IC50 was 32 µM in the test on HFF [1], 70 µM in test [2], 40 µM with HFF [3] and 15 µM in test [4].

Consider `N/C(S)=N/N=C/c1c(Cl)n(C2O[C@H](CO)[C@@H](O)[C@H]2O)c2cc(Cl)c(Cl)cc12` (some centres not stated), for which the IC50 is 100 µM in the test on HFF [1], 65 µM in test [2], 2.2 µM in the test on HFF [3] and greater than 100 µM in test [4].

`N#Cc1c(Cl)n(C2O[C@H](CO)[C@@H](O)C2O)c2cc(Cl)c(Cl)cc12` (single isomer, unassigned): the IC50 in test [2] worked out at 65 µM; with HFF [3], 0.55 µM; in test [4], 15 µM.

Turning to `Nc1nc2c(ncn2COC(CO)CO)c(=O)[nH]1` [GANCICLOVIR], the IC50 in the test with HFF [1] was greater than 100 µM; in test [2], greater than 100 µM; in test [4], 3.5 µM.

Regarding `COC(=O)N/N=C/c1c(Cl)n(C2O[C@H](CO)[C@@H](O)[C@H]2O)c2cc(Cl)c(Cl)cc12` (some centres not stated), the IC50 was determined as 32 µM in the test with HFF [1], 20 µM in test [2], 1.7 µM in the test with HFF [3] and 30 µM in test [4].

As for `CN(C)/N=C/c1c(Cl)n(C2O[C@H](CO)[C@@H](O)C2O)c2cc(Cl)c(Cl)cc12` (single isomer, unassigned), the IC50 is 32 µM in the test with HFF [1], 70 µM in test [2], 0.27 µM in the test with HFF [3] and 15 µM in test [4].

`N/C(=N\O)c1c(Br)n(C2O[C@H](CO)[C@@H](O)C2O)c2cc(Cl)c(Cl)cc12` (single isomer, unassigned): the IC50 with HFF [1] was greater than 100 µM; in test [2], 35 µM; with HFF [3], 0.41 µM; in test [4] it was greater than 100 µM.

Regarding `CC(=O)N/N=C/c1c(Cl)n(C2O[C@H](CO)[C@@H](O)C2O)c2cc(Cl)c(Cl)cc12` (single isomer, unassigned), the IC50 in the test with HFF [1] was 32 µM; in test [2], 9 µM; in the test on HFF [3] it was 1.7 µM; in test [4], 30 µM.

For the molecule `NC(=O)c1c(Cl)n(C2O[C@H](CO)[C@@H](O)C2O)c2cc(Cl)c(Cl)cc12` (single isomer, unassigned), the IC50 with HFF [1] is 45 µM; in test [2] it was 45 µM; in the test on HFF [3], 2 µM; in test [4], 40 µM.

With `O=Cc1c(Cl)n(C2O[C@H](CO)[C@@H](O)C2O)c2cc(Cl)c(Cl)cc12` (single isomer, unassigned), the IC50 in test [2] was determined as 45 µM; with HFF [3], 0.23 µM; in test [4], 40 µM.

As for `OC[C@H]1O[C@@H](n2c(Cl)nc3cc(Cl)c(Cl)cc32)C(O)[C@@H]1O` (single isomer, unassigned), the IC50 is 210 µM in test [2] and 102 µM in test [4].

Turning to `OC[C@H]1O[C@@H](n2c(Br)nc3cc(Cl)c(Cl)cc32)C(O)[C@@H]1O` (single isomer, unassigned), the IC50 in test [2] was greater than 100 µM; in test [4], 130 µM.

For the molecule `COC(=N)c1c(Cl)n(C2O[C@H](CO)[C@@H](O)C2O)c2cc(Cl)c(Cl)cc12` (single isomer, unassigned), the half-inhibitory concentration (IC50) with HFF [1] was 100 µM; in test [2], 50 µM; in the test on HFF [3], 0.36 µM; in test [4], 70 µM.
